Data as given in ChEMBL document CHEMBL3822380, “Simple avarone mimetics as selective agents against multidrug resistant cancer cells” (Eur J Med Chem, 2016).
Converted amounts (≈) assume the structure as drawn. The source made the active and inactive calls.

Experiments:
[1] = tested on: NCI-H460; test: Induction of apoptosis in human NCI-H460 cells assessed as early apoptotic cells at 25 uM after 72 hrs by annexin-V/propidium iodide staining-based flow cytometric analysis (reference value: 0.3%); type: functional
[2] = tested on: Saccharomyces cerevisiae; test: Antifungal activity against Saccharomyces cerevisiae ATCC 9763 by broth microdilution method; type: functional
Summary of the method: (§1)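 Broth microdilution per NCCLS. Compounds dissolved in DMSO as 10 mg/mL stock, diluted in Mueller Hinton broth (bacteria) or Sabouraud dextrose broth (fungi). Amikacin served as the positive control for bacteria and nystatin for fungi.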

[3] = tested on: NCI-H460; test: Induction of apoptosis in multidrug resistant human NCI-H460 cells assessed as dead cells at 25 uM after 72 hrs by annexin-V/propidium iodide staining-based flow cytometric analysis (reference value: 1.5%); type: functional
[4] = tested on: NCI-H460; test: Cytotoxicity against human NCI-H460 cells after 72 hrs by MTT assay; type: functional, cell-based; conditions: NCI-H460, 72 h
Summary of the method: (§2)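 Seeding in 96-well plates at 1000 (NCI-H460), 2000 (NCI-H460/R) or 4000 (HaCaT) cells/well, treated after 24 h for 72 h. MTT at 0.4 mg/mL final, 4 h at 37 °C. Formazan dissolved in DMSO, absorbance read at 540 nm. Inhibition % = (1 − A treated/A untreated)×100. IC30 and IC50 obtained by linear regression.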

[5] = tested on: NCI-H460; test: Induction of apoptosis in human NCI-H460 cells assessed as late apoptotic/necrotic cells at 25 uM after 72 hrs by annexin-V/propidium iodide staining-based flow cytometric analysis (reference value: 0.2%); type: functional
[6] = tested on: NCI-H460; test: Induction of apoptosis in multidrug resistant human NCI-H460 cells assessed as late apoptotic/necrotic cells at 25 uM after 72 hrs by annexin-V/propidium iodide staining-based flow cytometric analysis (reference value: 1%); type: functional
[7] = tested on: Proteus hauseri; test: Antibacterial activity against Proteus hauseri ATCC 13315 by broth microdilution method; type: functional; summary of the method: as §1
[8] = tested on: Micrococcus luteus; test: Antibacterial activity against Micrococcus luteus ATCC 10240 by broth microdilution method; type: functional; summary of the method: as §1
[9] = tested on: Aspergillus brasiliensis; test: Antifungal activity against Aspergillus brasiliensis ATCC 16404 by broth microdilution method; type: functional; summary of the method: as §1
[10] = tested on: NCI-H460; test: Induction of superoxide anion generation in multidrug resistant human NCI-H460 cells at 25 uM after 72 hrs by DHE staining-based flow cytometric analysis relative to control; type: functional, cell-based
Summary of the method: (§3)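 Seeded as for cell death (50,000 or 100,000 cells/well), treated 72 h at 25 µM, with CDDP 5 µM as control. Adherent cells trypsinized and loaded with 1 µM DHE for 30 min at 37 °C in the dark, then washed twice in PBS. Flow cytometry at ex 488/em 585 nm (FL2-H). Mean fluorescence intensity corrected for autofluorescence and compared with untreated control.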

[11] = tested on: HaCaT; test: Induction of mitochondrial membrane potential depolarization in human HaCaT cells at 25 uM after 15 mins by JC1-staining-based flow cytometric analysis; type: cell-based; conditions: 0.25 h
Summary of the method: (§4)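 Cells treated with 25 µM compound, with CDDP 5 µM as control. Stained with JC-1 for 15 min at 37 °C in a CO2 incubator, washed twice in assay buffer and resuspended in PBS. Flow cytometry read red aggregate (FL2-H) versus green monomer (FL1-H) fluorescence. Live cells were also imaged by fluorescence microscopy.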

[12] = tested on: Escherichia coli; test: Antibacterial activity against Escherichia coli ATCC 25922 by broth microdilution method; type: functional; summary of the method: as §1
[13] = tested on: NCI-H460; test: Induction of apoptosis in human NCI-H460 cells assessed as live cells at 25 uM after 72 hrs by annexin-V/propidium iodide staining-based flow cytometric analysis (reference value: 98.3%); type: functional
[14] = tested on: NCI-H460; test: Induction of superoxide anion generation in human NCI-H460 cells at 25 uM after 72 hrs by DHE staining-based flow cytometric analysis relative to control; type: functional, cell-based; summary of the method: as §3
[15] = Induction of apoptosis in human HaCaT cells assessed as live cells at 25 uM after 72 hrs by annexin-V/propidium iodide staining-based flow cytometric analysis (reference value: 96.8%); type: cell-based; conditions: read-out: Activity
[16] = tested on: Staphylococcus aureus; test: Antibacterial activity against Staphylococcus aureus ATCC 6538 by broth microdilution method; type: functional; summary of the method: as §1
[17] = tested on: NCI-H460; test: Cytotoxicity against multidrug resistant human NCI-H460 cells after 72 hrs by MTT assay; type: functional, cell-based; conditions: NCI-H460, 72 h; summary of the method: as §2
[18] = tested on: Salmonella enteritidis; test: Antibacterial activity against Salmonella enterica subsp. enterica serovar Enteritidis ATCC 13076 by broth microdilution method; type: functional; summary of the method: as §1
[19] = Selectivity ratio of IC30/IC50 for human HaCaT cells to IC30/IC50 for multidrug resistant human NCI-H460 cells; type: ADME, cell-based; conditions: HaCaT cells versus multidrug resistant NCI-H460 cells
Summary of the method: (§5)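 Fold threshold of 1.5 used to call selectivity to cancer cells, resistance, or selectivity to MDR cells.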

[20] = tested on: HaCaT; test: Induction of superoxide anion generation in human HaCaT cells at 25 uM after 72 hrs by DHE staining-based flow cytometric analysis relative to control; type: cell-based; summary of the method: as §3
[21] = tested on: Candida albicans; test: Antifungal activity against Candida albicans ATCC 10231 by broth microdilution method; type: functional; summary of the method: as §1
[22] = tested on: Micrococcus luteus; test: Antibacterial activity against Micrococcus luteus ATCC 4698 by broth microdilution method; type: functional; conditions: NCTC 2665; summary of the method: as §1
[23] = tested on: NCI-H460; test: Induction of mitochondrial membrane potential depolarization in human NCI-H460 cells at 25 uM after 15 mins by JC1-staining-based flow cytometric analysis; type: functional, cell-based; summary of the method: as §4
[24] = tested on: NCI-H460; test: Induction of apoptosis in human NCI-H460 cells assessed as dead cells at 25 uM after 72 hrs by annexin-V/propidium iodide staining-based flow cytometric analysis (reference value: 1.2%); type: functional
[25] = tested on: Clostridium sporogenes; test: Antibacterial activity against Clostridium sporogenes ATCC 19404 by broth microdilution method; type: functional; summary of the method: as §1
[26] = tested on: HaCaT; test: Induction of apoptosis in human HaCaT cells assessed as dead cells at 25 uM after 72 hrs by annexin-V/propidium iodide staining-based flow cytometric analysis (reference value: 2.8%); type: cell-based
[27] = tested on: Kocuria rhizophila; test: Antibacterial activity against Kocuria rhizophila ATCC 9341 by broth microdilution method; type: functional; conditions: DC2201; summary of the method: as §1
[28] = tested on: NCI-H460; test: Induction of apoptosis in multidrug resistant human NCI-H460 cells assessed as live cells at 25 uM after 72 hrs by annexin-V/propidium iodide staining-based flow cytometric analysis (reference value: 96.4%); type: functional
[29] = tested on: NCI-H460; test: Induction of mitochondrial membrane potential depolarization in multidrug resistant human NCI-H460 cells at 25 uM after 15 mins by JC1-staining-based flow cytometric analysis; type: functional, cell-based; summary of the method: as §4
[30] = tested on: Bacillus spizizenii; test: Antibacterial activity against Bacillus subtilis ATCC 6633 by broth microdilution method; type: functional; summary of the method: as §1
[31] = tested on: Pseudomonas aeruginosa; test: Antibacterial activity against Pseudomonas aeruginosa ATCC 9027 by broth microdilution method; type: functional; summary of the method: as §1
[32] = tested on: HaCaT; test: Cytotoxicity against human HaCaT cells after 72 hrs by MTT assay; type: cell-based; conditions: for IC50: Homo sapiens, HaCaT; for IC30: human, hacat; summary of the method: as §2
[33] = tested on: HaCaT; test: Induction of apoptosis in human HaCaT cells assessed as early apoptotic cells at 25 uM after 72 hrs by annexin-V/propidium iodide staining-based flow cytometric analysis (reference value: 0.2%); type: cell-based
[34] = Selectivity ratio of IC30/IC50 for human HaCaT cells to IC30/IC50 for human NCI-H460 cells; type: ADME, cell-based; conditions: HaCaT cells versus NCI-H460 cells; summary of the method: as §5
[35] = tested on: NCI-H460; test: Selectivity ratio of IC30/IC50 for human NCI-H460 cells to IC30/IC50 for multidrug resistant human NCI-H460 cells; type: functional; summary of the method: as §5
[36] = tested on: NCI-H460; test: Induction of apoptosis in multidrug resistant human NCI-H460 cells assessed as early apoptotic cells at 25 uM after 72 hrs by annexin-V/propidium iodide staining-based flow cytometric analysis (reference value: 1.1%); type: functional
[37] = tested on: HaCaT; test: Induction of apoptosis in human HaCaT cells assessed as late apoptotic/necrotic cells at 25 uM after 72 hrs by annexin-V/propidium iodide staining-based flow cytometric analysis (reference value: 0.2%); type: cell-based
[38] = tested on: NCI-H460; test: Resistance index, ratio of IC30/IC50 for multidrug resistant human NCI-H460 cells to IC30/IC50 for human NCI-H460 cells; type: functional; summary of the method: as §5

Row | SMILES | MIC [2] | IC30 [4] | IC50 [4] | MIC [7] | MIC [8] | MIC [9] | MIC [12] | MIC [16] | IC30 [17] | IC50 [17] | MIC [18] | selectivity ratio [19] | MIC [21] | MIC [22] | MIC [25] | MIC [27] | MIC [30] | MIC [31] | IC50 [32] | IC30 [32] | further results
1 | CC(C)(C)C1=CC(=O)C=C(NCCc2ccccc2)C1=O | 34 µM (≈ 9.63 µg/mL) | 7 µM | 14 µM | 17700 µM (≈ 5010 µg/mL) | 34 µM (≈ 9.63 µg/mL) | 1110 µM (≈ 313 µg/mL) | 9 µM (≈ 2.55 µg/mL) | 9 µM (≈ 2.55 µg/mL) | 3 µM | 6 µM | 4420 µM (≈ 1250 µg/mL) | ≤ 1.5 | 34 µM (≈ 9.63 µg/mL) | 2210 µM (≈ 626 µg/mL) | 4420 µM (≈ 1250 µg/mL) | 17700 µM (≈ 5010 µg/mL) | 4420 µM (≈ 1250 µg/mL) | 4420 µM (≈ 1250 µg/mL) | 23 µM | 19 µM | Activity [1]: 2.4%; Activity [3]: 40.3%; Activity [5]: 9.5%; Activity [6]: 11.8%; Activity [10]: Active; Activity [11]: Non-toxic; Activity [13]: 66.1%; Activity [14]: inactive; viability at 72 h, 25 µM [15]: 74.8%; Activity [20]: Non-toxic; Activity [23]: Active; Activity [24]: 22%; Activity [26]: 14.2%; Activity [28]: 45.9%; Activity [29]: Active; Activity [33]: 4.1%; selectivity ratio [34]: ≤ 1.5; selectivity ratio [35]: <=1.5; Activity [36]: 2%; Activity [37]: 6.9%
2 | CCCCNC1=CC(=O)C(C(C)(C)C)=CC1=O | 154 µM (≈ 36.2 µg/mL) | 5 µM | 36 µM | 1240 µM (≈ 291 µg/mL) | 38 µM (≈ 8.94 µg/mL) | 2460 µM (≈ 580 µg/mL) | 19 µM (≈ 4.47 µg/mL) | 38 µM (≈ 8.94 µg/mL) | 19 µM | 72 µM | 620 µM (≈ 146 µg/mL) | ≤ 1.5 | 77 µM (≈ 18.1 µg/mL) | 2470 µM (≈ 581 µg/mL) | 1240 µM (≈ 291 µg/mL) | 2470 µM (≈ 581 µg/mL) | 1240 µM (≈ 291 µg/mL) | 620 µM (≈ 146 µg/mL) | > 100 µM | 50 µM | Ratio [38]: <=1.5; selectivity ratio [34]: ≤ 1.5
